This is a sample that favours compounds with a hit; in the whole collection about 3.5% have one here.
FXIIa inh 1536: blocks human coagulation factor XIIa protease activity | P00748 | 220,000 compounds, 0.3% hits | purified FXIIa, Boc-QGR-AMC fluorogenic substrate, 2 h | inhibition, % at 5 µM; in the data active = inhibition above about 40%;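 also: 0% = enzyme with no compound and 100% = blank without enzyme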
Thrombin inh: blocks human thrombin protease activity; P00734; alpha-thrombin, Boc-VPR-AMC fluorogenic substrate cleavage; inhibition, % at 5 µM; 220,000 compounds, 0.26% hits;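 active = inhibition at or above 40%; inactive = inhibition below 40%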;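 also: 0% = enzyme with no compound and 100% = wells without enzyme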
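System – human alpha-thrombin · Medium – pH 7.5 Tris (50 mM) with NaCl 150 mM, Tween 20 0.05% · Compound – single-point dosing at 5 µM, 0.2% DMSO · Incubation – enzyme reaction carried out at room temperature · Technique – fluorescence of released AMC, ex 355 nm, em 460 nm · Read-out basis – % inhibition of thrombin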
KLK5 inh: inhibitors of human kallikrein 5; inhibition, % at 5 µM; recombinant hK5, fluorogenic AMC substrate cleavage; Q9Y337; AID 873; 210,000 compounds, 0.59% hits;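 active = inhibition of 40% or more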;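 also: 0% = enzyme controls without compound and 100% = no-enzyme blanks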
FXIa inh: factor XIa (human) inhibition; P03951; purified FXIa, Boc-Glu-Ala-Arg-AMC fluorogenic substrate; 220,000 compounds, 0.14% hits; inhibition, % at 5 µM;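 active = inhibition of at least 40%; inactive = inhibition below 40%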;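 also: fluorescence of freed AMC excited at 355 nm; 0% = enzyme without compound and 100% = no enzyme blank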
AHR act: activates the human aryl hydrocarbon receptor. P35869. AHR-responsive luciferase reporter cells, luminescence. activation, % at 5 µM. 320,000 compounds, 2.5% hits. AID 2796; in the data active = activation above about 47%;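 also: 0% = vehicle wells and 100% = reference agonist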
Target sequence (P35869 whole entry, looked up): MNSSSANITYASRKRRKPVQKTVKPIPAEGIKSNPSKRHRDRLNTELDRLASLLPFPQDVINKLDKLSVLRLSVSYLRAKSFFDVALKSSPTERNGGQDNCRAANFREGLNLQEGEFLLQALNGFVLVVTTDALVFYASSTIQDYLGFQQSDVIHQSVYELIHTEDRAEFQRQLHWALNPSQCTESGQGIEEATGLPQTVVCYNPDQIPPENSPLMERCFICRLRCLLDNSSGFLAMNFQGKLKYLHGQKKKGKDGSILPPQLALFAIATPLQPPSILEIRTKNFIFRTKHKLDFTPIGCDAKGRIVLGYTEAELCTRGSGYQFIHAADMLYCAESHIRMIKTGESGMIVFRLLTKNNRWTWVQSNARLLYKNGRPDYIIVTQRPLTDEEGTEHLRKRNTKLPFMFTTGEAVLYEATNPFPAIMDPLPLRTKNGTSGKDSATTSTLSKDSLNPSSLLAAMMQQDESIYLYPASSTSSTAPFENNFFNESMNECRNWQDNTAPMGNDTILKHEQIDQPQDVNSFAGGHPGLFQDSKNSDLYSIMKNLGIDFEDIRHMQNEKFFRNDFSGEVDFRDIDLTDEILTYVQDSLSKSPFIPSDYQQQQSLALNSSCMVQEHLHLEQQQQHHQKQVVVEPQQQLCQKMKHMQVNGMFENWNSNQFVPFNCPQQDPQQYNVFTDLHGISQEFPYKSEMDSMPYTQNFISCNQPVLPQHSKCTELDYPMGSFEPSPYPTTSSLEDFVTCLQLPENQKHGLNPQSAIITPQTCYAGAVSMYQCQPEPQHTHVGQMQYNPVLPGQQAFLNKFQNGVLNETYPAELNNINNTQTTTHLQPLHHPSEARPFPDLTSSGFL
STAT3 activator: STAT3 signaling activation. U3A cells, IL-6 STAT3-luciferase reporter, luminescence; 100% = signal with IL-6 EC80 alone. activation (% of control), % at 5.6 µM. 190,000 compounds, 0.91% hits. AID 871;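 active = activation above the screen-wide mean of compound activation plus 3 SD, cut at about 130% in these data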;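 also: 0% = background luminescence of wells with medium and substrate only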
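Material: STAT1-lacking human U3A cells, STAT3 luciferase reporter | Benchmarks: IL-6-only wells as 100% reference | Probe or stimulus: IL-6 (33 ng/mL) | Timing: Compound 1 h, then IL-6 6 h at 37 °C | Detection: Luminescence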
An asterisk follows results filed as active; / = no result given.

SMILES	FXIIa inh 1536	Thrombin inh	KLK5 inh	FXIa inh	AHR act	STAT3 activator
CC(=O)N1[C@H](Cc2ccccc2)C=C[C@]1(C)C(=O)NCc1ccccn1	10	-2	-15	7	10	103
COc1cc(NC(=O)c2ccccc2)cc(OC)c1	13	2	-1	7	46	99
Cc1ccc(N=Nc2ccc3ccccc3c2O)cc1	/	/	/	/	53*	/
COc1ccc(S(=O)(=O)N(CCCN2CCCC2=O)Cc2cc3cc(C)c(C)cc3[nH]c2=O)cc1	10	29	86*	1	/	80
c1ccc(-n2cnc3cc(NCc4cccs4)ccc32)cc1	-1	0	0	-8	-7	99
Cc1ccccc1-c1nc(-c2ccccn2)no1	8	0	1	-1	29	24
CCN(CC)c1ccc(NC(=O)CSc2nc3ccccc3c(=O)[nH]2)cc1	5	1	-8	-3	63*	100
CN(C(=O)CSc1cc(Cl)ccc1Cl)C1CCS(=O)(=O)C1 (stereo unspecified)	/	/	/	/	0	/
O=C(COC(=O)c1ccc(Cl)c([N+](=O)[O-])c1)Nc1ccccc1OC(F)F	3	-6	-17	5	55*	108
CCc1nc2cc([N+](=O)[O-])c([N+](=O)[O-])cc2[nH]1	1	-7	-13	-8	3	101
CCOC(=O)C1=C(COC(=O)/C=C/c2ccc(O)c(OC)c2)NC(=O)NC1C (stereo unspecified)	/	/	/	/	0	/
O=C(N/C(=C\c1ccc([N+](=O)[O-])cc1)C(=O)N1CCCCC1)c1ccccc1Br	7	-3	-13	0	14	107
O=S(=O)(NNc1ncc(C(F)(F)F)cc1Cl)c1ccccc1	/	/	/	/	69*	/
CC(C)CC(=O)OCc1cn(-c2ccccc2)nn1	2	0	4	7	-3	104
Cc1ccc2[nH]cc(CCNC(=O)C3CCCO3)c2c1 (stereo unspecified)	/	/	/	/	-1	/
COc1ccccc1C(=O)N/C(=C\c1ccc(Br)cc1)C(=O)N1CCCC1	6	5	1	0	0	/
COCCNCC(=O)Nc1nc(C)cs1	102*	14	27	46*	/	98
CC1CN(S(=O)(=O)c2cccc(C(=O)N(Cc3nnc(-c4ccccc4Cl)o3)C3CC3)c2)CC(C)O1 (stereo unspecified)	/	/	/	/	-2	/
CC(c1ccc(F)cc1)n1c(-c2cccs2)n[nH]c1=S (stereo unspecified)	/	33	71*	35	0	104
CC(=O)NCC(=O)OC(C(=O)c1ccccc1)c1ccc(Cl)cc1 (stereo unspecified)	3	0	-7	-1	2	108
Cc1nc2cc(NCc3ccc(Cl)cc3)ccc2n1C	/	/	/	/	24	/
Cn1cc(/C=C/c2cc[n+](C)cc2)c2cc(Cl)ccc21	/	/	/	/	47*	/
Nc1ccccc1N=Cc1ccc(-c2cccc(Cl)c2)o1	2	-34	-6	1	78*	107
CC(C)(C)c1cc(NCCCn2ccnc2)n2ncc(-c3ccccc3)c2n1	7	-5	-5	3	15	/
CCCCNC(=O)CSc1nc2ccc(N3CCOCC3)cc2c(=O)n1Cc1ccc(OC)cc1	10	0	/	1	/	109
SMILES	FXIIa inh 1536	Thrombin inh	KLK5 inh	FXIa inh	AHR act	STAT3 activator
CCOc1ccc(NC(=O)CCSc2nnc(C)s2)cc1	24	22	46*	19	0	98
CC1Cc2ccccc2N1C(=O)CSc1nnnn1Cc1ccccc1 (stereo unspecified)	6	-2	-32	-17	48*	108
COc1cccc(C(=O)OCCN2CCOCC2)c1	32	-3	36	51*	-1	98
COc1ccc(C2C(C(C)=O)=C(O)C(=O)N2c2ccc(Br)cn2)cc1 (stereo unspecified)	9	0	-6	-11	7	134*
FC(F)(F)c1nc2cc3nc4ccccc4[nH]c3cc2n1	3	-1	0	-2	55*	/
CCCCON1C(=O)c2cccc3cccc(c23)C1=O	/	/	/	/	56*	/
COc1ccc2nc(NC(=O)C3CCN(S(=O)(=O)c4cccs4)CC3)sc2c1	-16	-7	-2	-5	2	85
CCOC(=O)CC1Sc2ccccc2NC1=S (stereo unspecified)	0	-7	80*	4	2	/
CCc1ccc2c(c1)C1(SC(NC(C)=O)=NN1C(C)=O)C(=O)N2CC (stereo unspecified)	2	-10	1	-4	2	92
COc1ccc(CC(=O)Nc2ccccc2N2CCCCC2)cc1OC	30	4	112*	22	0	/
O=C(O)c1ccc(S(=O)(=O)/N=C2\C=C(Nc3ccccc3F)C(=O)c3ccccc32)cc1	/	/	/	/	70*	/
COC(=O)c1cccc(NC(=O)c2cc3sccc3n2C)c1	4	-8	-14	5	-4	100
CC(O)CN=c1cc(-c2ccccc2)oc2ccc(Cl)cc12 (stereo unspecified)	16	15	68*	-4	7	95
COc1ccc(C2=Nn3c(nnc3-c3ccccc3)SC2)cc1OC	-1	-7	11	-11	9	134*
CC(=O)c1ccc(S(=O)(=O)N(C)CC(=O)NCc2ccco2)cc1	/	/	/	/	-2	/
CC1(C)CNC(=O)c2sc(NC(=O)c3ccccc3Cl)nc2C1	6	-1	3	-1	10	102
CC(/C=C/c1ccc2c(c1)OCO2)=N/NC(=O)CNc1ccc(C)cc1	/	/	/	/	97*	100
CSc1nc(-c2ccc(Cl)cc2)nn1C(=O)c1ccccc1	17	29	63*	23	9	92
O=C(O)c1ccccc1C(=O)N1N=C2/C(=C/c3cccc([N+](=O)[O-])c3)CCCC2C1c1cccc([N+](=O)[O-])c1 (stereo unspecified)	30	5	21	31	6	90
Cc1nn(-c2nnc(NC3CCCCC3)nn2)c(C)c1Br	6	-5	-6	4	33	122
CS(=O)(=O)c1ccc(C(=O)OCC(=O)N(CCc2ccccc2)Cc2ccccc2)cc1	/	/	/	/	1	/
O=C1N/C(=C/c2ccc(N3CCOCC3)cc2)C(=O)N1Cc1ccc(F)cc1	27	-3	21	6	51*	80
Cc1ccc(C)c(Nc2nc(-c3ccncc3)nc3ccccc23)c1	/	/	/	/	68*	/
Cc1ccc2c(c1)c1c3n2CCCNC3CCC1 (stereo unspecified)	18	41*	-26	-13	2	104
Cc1ccc(NC(=O)Cc2csc(-c3ccccc3)n2)cc1F	7	-2	-3	3	20	101
Cn1c(=O)[nH]c(=O)c2c1nc1n2CCCN1Cc1ccccc1	4	-4	-2	-3	2	/
COc1ccc(-c2[nH]ncc2CN2CCCC(C(=O)c3cccc(OC)c3)C2)cc1 (stereo unspecified)	-1	-11	-4	-6	73*	102

Screens: PubChem BioAssay, several laboratories
